Laboratory results published in article PMC6357779 (Journal of biomolecular screening, 2013).
Where a SMILES comes first, the peptide text is derived from it. The star is where a group is joined. Cbz = O=C(OCc1ccccc1)*

Legend:
[1] = tested on: estrogen receptor (ERE-tk-luc reporter) in MCF-7 cells; assay: ERE-tk-luc luciferase transactivation assay in MCF-7 cells; assay type: cell-based, human; conditions: MCF-7, 10 μM compound, 24 h, RLU normalized to no compound added
[2] = tested on: estradiol-mediated transactivation (ERE-tk-luc) in MCF-7 cells; assay: Estradiol competition transactivation luciferase reporter assay in MCF-7 cells; assay type: cell-based, human
In short: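 MCF-7 cells moved to phenol red–free DMEM with 10% charcoal-stripped FBS for 24 h, then plated at 100,000 cells/well (96-well). Next day each well was transfected with 200 ng ERE-tk-luc plasmid using Lipofectamine LTX. Cells then received 100 nM estradiol alone, test compound alone (100 nM), or estradiol plus 100 nM, 1 μM or 10 μM test compound. Bright-Glo luminescence was read, and RLU normalized to no-compound wells. Triplicates, three biological replicates.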

[3] = target: GFP-GRER chimera (N-terminus of the glucocorticoid receptor fused to the human ERα ligand binding domain) (Homo sapiens, UniProt P03372); assay: GFP-GRER nuclear translocation high-content imaging assay in 6020 cells; assay type: cell-based
[4] = MCF-7, 100 nM estradiol + 10 μM compound

GFP-GRER chimera (N-terminus of the glucocorticoid receptor fused to the human ERα ligand binding domain), sequence (P03372 302-595, change not shown): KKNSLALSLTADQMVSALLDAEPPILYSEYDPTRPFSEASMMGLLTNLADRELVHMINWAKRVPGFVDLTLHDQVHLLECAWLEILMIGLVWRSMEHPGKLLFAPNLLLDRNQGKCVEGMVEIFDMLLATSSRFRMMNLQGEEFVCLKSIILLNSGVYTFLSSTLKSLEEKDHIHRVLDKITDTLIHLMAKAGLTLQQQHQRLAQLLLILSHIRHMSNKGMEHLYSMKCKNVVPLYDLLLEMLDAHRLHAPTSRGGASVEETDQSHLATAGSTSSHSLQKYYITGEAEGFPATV
GFP-GRER chimera (N-terminus of the glucocorticoid receptor fused to the human ERα ligand binding domain), sequence (P06536 1-565, change not shown, further chain): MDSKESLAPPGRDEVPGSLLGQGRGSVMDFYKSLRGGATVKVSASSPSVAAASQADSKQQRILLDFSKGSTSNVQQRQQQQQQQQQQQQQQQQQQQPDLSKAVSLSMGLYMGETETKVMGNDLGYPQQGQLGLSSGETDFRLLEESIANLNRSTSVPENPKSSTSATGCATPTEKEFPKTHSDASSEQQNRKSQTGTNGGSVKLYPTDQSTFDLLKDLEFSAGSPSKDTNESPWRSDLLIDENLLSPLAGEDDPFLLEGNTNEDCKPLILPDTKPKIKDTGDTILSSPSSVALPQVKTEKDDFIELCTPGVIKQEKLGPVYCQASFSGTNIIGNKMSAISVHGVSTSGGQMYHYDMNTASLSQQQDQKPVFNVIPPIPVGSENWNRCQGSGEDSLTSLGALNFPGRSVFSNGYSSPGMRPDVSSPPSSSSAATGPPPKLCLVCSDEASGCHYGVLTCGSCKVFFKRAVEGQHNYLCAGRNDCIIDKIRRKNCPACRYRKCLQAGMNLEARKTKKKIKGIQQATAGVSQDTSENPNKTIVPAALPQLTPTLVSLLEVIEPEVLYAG

Compound | fold transactivation induction (transactivation potential) [1] | also measured
O=C(c1ccc(OCCN2CCCCC2)cc1)c1c(-c2ccc(O)cc2)sc2cc(O)ccc12 [raloxifene] | 0.89 | 
C[C@]12CC[C@@H]3c4ccc(O)cc4C[C@@H](CCCCCCCCC[S+]([O-])CCCC(F)(F)C(F)(F)F)[C@H]3[C@@H]1CC[C@@H]2O (stereo partly drawn) [ICI 182,780] | 0.24 | 
CC(C)C[C@H](NC(=O)[C@H](Cc1ccccc1)NC(=O)c1cnccn1)B(O)O [bortezomib] | 0.78 | decrease in estradiol-mediated transactivation ([2]; MCF-7, 100 nM estradiol + 100 nM compound): 60%; decrease in estradiol-mediated transactivation ([2]; MCF-7, 100 nM estradiol + 1 μM compound): 54%; decrease in estradiol-mediated transactivation [2, 4]: 29%; EC50 [3]: 37 nM
CC/C(=C(\c1ccccc1)c1ccc(OCCN(C)C)cc1)c1ccccc1 [tamoxifen] |  | decrease in estradiol-mediated transactivation [2, 4]: 51%
CC#C[C@]1(O)CC[C@H]2[C@@H]3CCC4=CC(=O)CCC4=C3[C@@H](c3ccc(N(C)C)cc3)C[C@@]21C [RU486] | 0.4 | 
tetrocarcin A [NSC 333856] | 1.34 | 
CC(C)C[C@@H](C=O)NC(=O)[C@H](CC(C)C)NC(=O)[C@H](CC(C)C)NC(=O)OCc1ccccc1 [MG132] (Cbz-Leu-Leu-Leu-aldehyde) | 0.61 | EC50 [3]: 192 nM
